In ChEMBL document CHEMBL2169820, “Synthesis and biological activities of polyquinoline derivatives: new Bcl-2 family protein modulators” (Eur J Med Chem, 2012):
The source made the active and inactive calls. The calls are words filed in the database; no cut-off is given here.

Experiments:
Bcl-2-like protein 1 [1] = target: T1, Bcl-2-like protein 1 (Homo sapiens, UniProt Q07817); test: Inhibition of Bcl-XL-mediated cell death reduction expressed in serum starved mouse 3T3 cells assessed as residual cell viability at 5 uM incubated for 96 hrs by propidium iodide staining based FACS method; settings: NIH3T3
T1 sequence (Q07817 whole entry): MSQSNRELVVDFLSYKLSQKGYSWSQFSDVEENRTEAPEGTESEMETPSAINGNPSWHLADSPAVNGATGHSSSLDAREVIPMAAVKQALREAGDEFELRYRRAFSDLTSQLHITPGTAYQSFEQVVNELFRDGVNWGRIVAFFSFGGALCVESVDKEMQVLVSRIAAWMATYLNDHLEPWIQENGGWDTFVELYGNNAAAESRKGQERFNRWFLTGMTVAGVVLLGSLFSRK
Procedure, shortened: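 3T3 cells infected with pMig-hBcl-xL vector to overexpress human Bcl-xL, maintained in DMEM/10% FBS. Compound 5 µM given under serum starvation; % residual viability scored at 96 h by propidium iodide staining and FACS.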

BP3 [2] = test: Induction of apoptosis in human BP3 cells at 10 uM incubated for 24 hrs by Annexin V and propidium iodide staining based FACS method; assay type: functional, cell-based
Procedure, shortened: (§1)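 Tumour lines grown in RPMI with 10% FBS, 2 mM glutamine, 10 mM Hepes and gentamicin; PBMC from healthy donors, purified on Ficoll gradient, same medium. Cells exposed 24 h, then Annexin V/propidium iodide labelling and flow cytometry. Specific viability = (% viable treated × 100)/% viable untreated.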

Bcl-2-like protein 1 [3] = target: T1, Bcl-2-like protein 1; test: Inhibition of GST-tagged recombinant Bcl-XL interaction with biotinylated Bim peptide by ELISA based competitive binding assay
Procedure, shortened: (§2)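 Plates coated with anti-GST antibody (1 µg/mL, overnight, 4 °C), blocked in PBS/1% BSA. GST-tagged Bcl-xL, Bcl-2, Bfl-1 or Mcl-1 (10 ng/mL) bound 2 h, RT. Compound added for 1 h, then biotinylated Bim peptide (1 nM) for 1 h. HRP-streptavidin detection, acid stop, OD 450 nm; EC50 derived.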

Bcl-2-related protein A1 = target: T2, Bcl-2-related protein A1 (Homo sapiens, UniProt Q16548); test: Inhibition of GST-tagged recombinant Bfl1 interaction with biotinylated Bim peptide by ELISA based competitive binding assay; procedure, shortened: as §2
T2 sequence (Q16548 whole entry): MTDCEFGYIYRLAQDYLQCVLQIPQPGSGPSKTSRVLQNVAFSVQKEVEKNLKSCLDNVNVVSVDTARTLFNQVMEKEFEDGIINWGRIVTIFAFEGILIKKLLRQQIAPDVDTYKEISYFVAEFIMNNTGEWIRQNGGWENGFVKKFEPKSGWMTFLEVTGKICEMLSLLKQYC

[4] = target: Induced myeloid leukemia cell differentiation protein Mcl-1 (Homo sapiens, UniProt Q07820); test: Inhibition of GST-tagged recombinant Mcl1 interaction with biotinylated Bim peptide by ELISA based competitive binding assay; procedure, shortened: as §2
Sequence of Induced myeloid leukemia cell differentiation protein Mcl-1 (Q07820 whole entry): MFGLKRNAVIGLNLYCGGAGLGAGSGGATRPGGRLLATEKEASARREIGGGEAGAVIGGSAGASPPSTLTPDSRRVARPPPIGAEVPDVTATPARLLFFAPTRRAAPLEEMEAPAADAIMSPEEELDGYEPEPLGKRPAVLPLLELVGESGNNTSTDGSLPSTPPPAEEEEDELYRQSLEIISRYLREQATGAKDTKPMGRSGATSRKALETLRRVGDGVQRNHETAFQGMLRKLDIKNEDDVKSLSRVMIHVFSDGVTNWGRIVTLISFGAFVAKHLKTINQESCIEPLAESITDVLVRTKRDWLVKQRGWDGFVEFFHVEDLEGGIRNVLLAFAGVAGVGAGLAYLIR

[5] = target: Apoptosis regulator Bcl-2 (Homo sapiens, UniProt P10415); test: Inhibition of GST-tagged recombinant Bcl2 interaction with biotinylated Bim peptide by ELISA based competitive binding assay; procedure, shortened: as §2
Sequence of Apoptosis regulator Bcl-2 (P10415 whole entry): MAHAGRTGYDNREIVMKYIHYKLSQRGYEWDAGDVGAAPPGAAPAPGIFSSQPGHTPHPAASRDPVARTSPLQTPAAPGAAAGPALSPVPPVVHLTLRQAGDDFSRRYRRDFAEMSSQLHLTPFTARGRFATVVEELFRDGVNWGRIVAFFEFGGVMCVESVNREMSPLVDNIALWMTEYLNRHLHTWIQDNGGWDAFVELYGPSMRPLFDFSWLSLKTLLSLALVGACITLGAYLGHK

IM-9 [6] = test: Induction of apoptosis in human IM9 cells at 5 uM incubated for 24 hrs by Annexin V and propidium iodide staining based FACS method; assay type: functional, cell-based
Procedure, shortened: (§3)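 Cells grown in RPMI with 10% FBS, 2 mM glutamine, 10 mM Hepes and gentamicin. Exposed to compound for 24 h, then labelled with Annexin V and propidium iodide and read by flow cytometry. Specific viability = (% viable treated × 100)/% viable untreated.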

BP3 [7] = test: Induction of apoptosis in human BP3 cells at 5 uM incubated for 24 hrs by Annexin V and propidium iodide staining based FACS method; assay type: functional, cell-based; procedure, shortened: as §3
RS4-11 [8] = test: Induction of apoptosis in human RS4:11 cells at 5 uM incubated for 24 hrs by Annexin V and propidium iodide staining based FACS method; assay type: functional, cell-based; procedure, shortened: as §3
MEF [9] = test: Induction of cell death in mouse MEF cells containing Bax/Bak double knock out at 1 uM by Annexin V and propidium iodide staining based FACS method; assay type: functional
Procedure, shortened: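 Wild-type and Bax/Bak double-knockout MEFs were grown in DMEM with 10% FBS, 2 mM glutamine, 10 mM Hepes and gentamicin. They were treated for 24 h and stained with propidium iodide, with or without Annexin V, then analysed by flow cytometry. Data are mean ± SEM of 3 independent experiments.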

RS4-11 [10] = test: Induction of apoptosis in human RS4:11 cells at 10 uM incubated for 24 hrs by Annexin V and propidium iodide staining based FACS method; assay type: functional, cell-based; procedure, shortened: as §1
IM-9 [11] = test: Induction of apoptosis in human IM9 cells at 10 uM incubated for 24 hrs by Annexin V and propidium iodide staining based FACS method; assay type: functional, cell-based; procedure, shortened: as §1
MEF [12] = test: Induction of cell death in mouse MEF cells containing Bax/Bak double knock out at 10 uM by Annexin V and propidium iodide staining based FACS method; assay type: functional
Procedure, shortened: (§4)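 Wild-type and DKO MEFs kept in DMEM with 10% FBS, 2 mM glutamine, 10 mM Hepes and gentamicin. Cultured in medium alone or with compound, staurosporine 1 µM as reference. Viability read by flow cytometry; mean ± SEM of 3 independent experiments.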

MEF [13] = test: Induction of cell death in mouse MEF cells containing Bax/Bak double knock out at 1.25 to 10 uM by Annexin V and propidium iodide staining based FACS method; assay type: functional; procedure, shortened: as §4
PBMC = test: Induction of apoptosis in human PBMCs at 5 or 10 uM incubated for 24 hrs by Annexin V and propidium iodide staining based FACS method; assay type: cell-based; procedure, shortened: as §1

## CCOc1nc2ccccc2cc1-c1cc(C(C)C)c2cc(-c3cc(C(C)C)c4ccc(N5CCCC5)nc4c3)c(OCC)nc2c1
Bcl-2-like protein 1 [1]
  Activity: 92.3%

## CCOc1nc2ccccc2cc1-c1cc(C(C)C)c2cc(-c3cc(C(C)C)c4ccc(N5CCOCC5)nc4c3)c(OCC)nc2c1
Bcl-2-like protein 1 [1]
  Activity: 93.6%

## CCCOc1nc2cc(-c3cc4ccccc4nc3N3CCOCC3)cc(C(C)C)c2cc1-c1cc(C(C)C)c2ccc(N3CCCC3)nc2c1
Bcl-2-like protein 1 [1]
  Activity: 93.4%

## CCCOc1ccc2c(C(C)C)cc(-c3cc4ccccc4nc3N3CCOCC3)cc2n1
BP3 [2]
  Activity: inactive
Bcl-2-like protein 1 [3]
  EC50: > 100 µM
Bcl-2-like protein 1 [1]
  Activity: 32.7%
Bcl-2-related protein A1
  EC50: 8.2 µM
[4]
  EC50: 7.9 µM
[5]
  EC50: 9.2 µM

## CCCOc1ccc2c(C(C)C)cc(-c3cc4c(C(C)C)cc(-c5cc6ccccc6nc5N5CCOCC5)cc4nc3OCCC)cc2n1
Bcl-2-like protein 1 [1]
  Activity: 92.3%

## CCOc1nc2cc(-c3cc4ccccc4nc3N3CCCC3)cc(C(C)C)c2cc1-c1cc(C(C)C)c2ccc(N3CCCC3)nc2c1
Bcl-2-like protein 1 [1]
  Activity: 95.1%

## CCCOc1nc2cc(-c3cc4ccccc4nc3N3CCCC3)cc(C(C)C)c2cc1-c1cc(C(C)C)c2ccc(N3CCCC3)nc2c1
Bcl-2-like protein 1 [1]
  Activity: 90.5%

## CCOc1nc2cc(-c3cc4ccccc4nc3N3CCOCC3)cc(C(C)C)c2cc1-c1cc(C(C)C)c2ccc(N3CCCC3)nc2c1
Bcl-2-like protein 1 [1]
  Activity: 92.2%

## CCOc1nc2cc(-c3cc4ccccc4nc3N3CCOCC3)cc(C(C)C)c2cc1-c1cc(C(C)C)c2ccc(N3CCOCC3)nc2c1
Bcl-2-like protein 1 [1]
  Activity: 96.5%

## CCCOc1nc2ccccc2cc1-c1cc(C(C)C)c2cc(-c3cc(C(C)C)c4ccc(N5CCCC5)nc4c3)c(OCCC)nc2c1
Bcl-2-like protein 1 [1]
  Activity: 94.6%

## CCOc1nc2cccc(C(C)C)c2cc1-c1cc(C(C)C)c2ccc(N3CCCC3)nc2c1
Bcl-2-like protein 1 [1]
  Activity: 91.6%

## CCCOc1nc2cc(-c3cc4ccccc4nc3N3CCOCC3)cc(C(C)C)c2cc1-c1cc(C(C)C)c2ccc(OCC)nc2c1
Bcl-2-like protein 1 [1]
  Activity: 95.2%

## CCOc1nc2cccc(C(C)C)c2cc1-c1cc(C(C)C)c2ccc(N3CCOCC3)nc2c1
Bcl-2-like protein 1 [1]
  Activity: 70.3%

## CC(C)=CCC[C@]1(C)C=Cc2c(O)c3c(c(CC=C(C)C)c2O1)O[C@]12C(=C[C@@H]4C[C@H]1C(C)(C)O[C@@]2(C/C=C(/C)C(=O)O)C4=O)C3=O
IM-9 [6]
  Activity: inactive
BP3 [7]
  Activity: inactive
RS4-11 [8]
  Activity: inactive
MEF [9]
  Activity: Active

## CCCOc1nc2cc(-c3cc4ccccc4nc3N3CCCC3)cc(C(C)C)c2cc1-c1cc(C(C)C)c2ccc(OCC)nc2c1
Bcl-2-like protein 1 [1]
  Activity: 94.5%

## CCOc1ccc2c(C(C)C)cc(-c3cc4ccccc4nc3N3CCOCC3)cc2n1
BP3 [2]
  Activity: inactive
RS4-11 [10]
  Activity: inactive
Bcl-2-like protein 1 [3]
  EC50: 14.6 µM
Bcl-2-like protein 1 [1]
  Activity: 37.9%
Bcl-2-related protein A1
  EC50: 24 µM
[4]
  EC50: 3.5 µM
IM-9 [11]
  Activity: inactive
[5]
  EC50: 2.7 µM

## CCOc1ccc2c(C(C)C)cc(-c3cc4c(C(C)C)cc(-c5cc6ccccc6nc5N5CCCC5)cc4nc3OCC)cc2n1
Bcl-2-like protein 1 [1]
  Activity: 95.3%

## CCCOc1ccc2c(C(C)C)cc(-c3cc4c(C(C)C)cc(-c5cc6ccccc6nc5N5CCCC5)cc4nc3OCC)cc2n1
Bcl-2-like protein 1 [1]
  Activity: 96.4%

## CN(C)CC[C@H](CSc1ccccc1)Nc1ccc(S(=O)(=O)NC(=O)c2ccc(N3CCN(Cc4ccccc4-c4ccc(Cl)cc4)CC3)cc2)cc1[N+](=O)[O-]
BP3 [2]
  Activity: Active
RS4-11 [10]
  Activity: Active
MEF [12]
  Activity: inactive
IM-9 [11]
  Activity: Active

## CN[C@@H]1C[C@H]2O[C@@](C)([C@@H]1OC)n1c3ccccc3c3c4c(c5c6ccccc6n2c5c31)C(=O)NC4
MEF [9]
  Activity: Active

## CCCOc1nc2ccccc2cc1-c1cc(C(C)C)c2ccc(N3CCOCC3)nc2c1
BP3 [2]
  Activity: inactive
RS4-11 [10]
  Activity: inactive
Bcl-2-like protein 1 [3]
  EC50: > 100 µM
Bcl-2-like protein 1 [1]
  Activity: 55.5%
Bcl-2-related protein A1
  EC50: 17.8 µM
[4]
  EC50: 11.6 µM
IM-9 [11]
  Activity: inactive
[5]
  EC50: 6.6 µM

## CC(C)c1cc(-c2cc3ccccc3nc2N2CCCC2)cc2nc(N3CCCC3)ccc12
BP3 [2]
  Activity: inactive
RS4-11 [10]
  Activity: inactive
Bcl-2-like protein 1 [3]
  EC50: > 100 µM
Bcl-2-like protein 1 [1]
  Activity: 4.37%
Bcl-2-related protein A1
  EC50: 21.5 µM
[4]
  EC50: 2.3 µM
IM-9 [11]
  Activity: inactive
[5]
  EC50: 1.4 µM

## CCCOc1nc2cc(-c3cc4ccccc4nc3N3CCOCC3)cc(C(C)C)c2cc1-c1cc(C(C)C)c2ccc(N3CCOCC3)nc2c1
Bcl-2-like protein 1 [1]
  Activity: 81.6%

## CCCOc1ccc2c(C(C)C)cc(-c3cc4ccccc4nc3N3CCCC3)cc2n1
Bcl-2-like protein 1 [1]
  Activity: 84.4%

## CCCOc1ccc2c(C(C)C)cc(-c3cc4c(C(C)C)cc(-c5cc6ccccc6nc5N5CCCC5)cc4nc3OCCC)cc2n1
Bcl-2-like protein 1 [1]
  Activity: 92.8%

## CCOc1nc2cc(-c3cc4ccccc4nc3N3CCCC3)cc(C(C)C)c2cc1-c1cc(C(C)C)c2ccc(N3CCOCC3)nc2c1
Bcl-2-like protein 1 [1]
  Activity: 91%

## CCCOc1nc2cc(-c3cc4ccccc4nc3N3CCCC3)cc(C(C)C)c2cc1-c1cc(C(C)C)c2ccc(N3CCOCC3)nc2c1
Bcl-2-like protein 1 [1]
  Activity: 96.5%

## CC(C)c1cc(-c2cc3ccccc3nc2N2CCOCC2)cc2nc(N3CCOCC3)ccc12
Bcl-2-like protein 1 [1]
  Activity: 67.9%

## CCOc1ccc2c(C(C)C)cc(-c3cc4ccccc4nc3N3CCCC3)cc2n1
BP3 [2]
  Activity: inactive
MEF [13]
  Activity: inactive
RS4-11 [10]
  Activity: Active
PBMC
  Activity: Non-toxic
Bcl-2-like protein 1 [3]
  EC50: 6.2 µM
Bcl-2-like protein 1 [1]
  Activity: 0.42%
Bcl-2-related protein A1
  EC50: 25.5 µM
[4]
  EC50: 2.1 µM
IM-9 [11]
  Activity: Active
[5]
  EC50: 3.5 µM

## CCCOc1nc2ccccc2cc1-c1cc(C(C)C)c2cc(-c3cc(C(C)C)c4ccc(N5CCOCC5)nc4c3)c(OCCC)nc2c1
Bcl-2-like protein 1 [1]
  Activity: 92.9%

## CCCOc1nc2ccccc2cc1-c1cc(C(C)C)c2ccc(N3CCCC3)nc2c1
Bcl-2-like protein 1 [1]
  Activity: 86.8%

## COC1=CC(c2cc3ccccc3[nH]2)=N/C1=C\c1[nH]c(C)cc1C [OBATOCLAX]
BP3 [2]
  Activity: Active
RS4-11 [10]
  Activity: Active
MEF [12]
  Activity: inactive
Bcl-2-like protein 1 [3]
  EC50: 0.9 µM
Bcl-2-related protein A1
  EC50: 0.6 µM
[4]
  EC50: 0.5 µM
IM-9 [11]
  Activity: Active
[5]
  EC50: 0.3 µM
